The values that follow come from PubChem BioAssay.

Usually inhibition stands for the relative decrease from the control value, in per cent.

Calls of active or inactive are those of the source.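 The calls were made as follows, unless noted: active = inhibition at or above 50% relative to wild type and mutant plate controls; inactive = inhibition below 50%.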

A short description of test [1]: inhibitors of TNFa-induced NFkB p65 translocation, primary screen, imaging, HUVEC, MLSMR starter and 10KST1 sets (AID 438;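 active = inhibition above 20% together with a positive visual image hit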;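 also: compound added about 3h40 before a 20 min TNFalpha stimulation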;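 as to inhibition: signal is the nuclear over cytoplasmic p65 intensity ratio per well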). As to conditions: HUVEC TNFa-induced p65 nuclear translocation; cell count: measured here: nuclei count (cytotoxicity indicator), at 2.08 µM; inhibition: at 2 µM, stronger effect = higher value, 0% TNFa-plus-vehicle, 100% no-TNFa wells.
Test [2] in a line: inhibitors of E-selectin induction by TNFa, primary screen, imaging, HUVEC, immunofluorescence, MLSMR starter and 10KST1 sets (AID 487;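 active = visually confirmed hit in the image check and inhibition above 20%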;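 as to inhibition: signal is fraction of cell area covered by stained E-selectin grains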;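 as to nuclei count: 100% = median nuclei count of all wells on the same plate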). The settings on record: HUVEC TNFalpha-induced E-selectin immunofluorescence imaging, at 2 µM; inhibition: stronger effect = higher value; nuclei count: measured here: cell number, toxicity.
Test [3] in a line: DUSP6 inhibitors restoring Erk phosphorylation by chemical complementation, primary imaging in DUSP6-transfected HeLa (AID 609;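 active = compounds giving at least 50% inhibition in the cell-based MKP-3 phosphatase rescue imaging test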;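 as to inhibition: phospho-Erk level distribution per well compared with pooled transfected vehicle control wells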). The settings on record: HeLa MKP-3 transfected, phospho-Erk imaging KS statistic, at 10 µM, cells stimulated with TPA for 15 min.
Test [4] addresses Dual specificity protein phosphatase 6 (Homo sapiens) (UniProt Q16828). The test is described as above. The settings on record: HeLa MKP-3 transfected, phospho-Erk imaging KS statistic; at 10 µM; stronger effect = higher value; cells stimulated with TPA for 15 min.
In test [5] the target is Voltage-gated potassium channel subunit beta-2 (Rattus norvegicus) (UniProt P62483). Put plainly: KvBeta enzyme negative modulators, primary screen, biochemical, NADPH fluorescence (AID 622;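 active = fluorescence slope higher than the sample average by over 3 SD, cut at about -0.22 in these data, passing the limit was not always enough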;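 also: slope of raw intensity against log time taken from 70 to 1610 s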). As to conditions: recombinant KvBeta, 4-cyanobenzaldehyde reduction, at 10 µM, stronger effect = higher value.
Chain of Voltage-gated potassium channel subunit beta-2 (Rattus norvegicus) (P62483 whole entry, looked up): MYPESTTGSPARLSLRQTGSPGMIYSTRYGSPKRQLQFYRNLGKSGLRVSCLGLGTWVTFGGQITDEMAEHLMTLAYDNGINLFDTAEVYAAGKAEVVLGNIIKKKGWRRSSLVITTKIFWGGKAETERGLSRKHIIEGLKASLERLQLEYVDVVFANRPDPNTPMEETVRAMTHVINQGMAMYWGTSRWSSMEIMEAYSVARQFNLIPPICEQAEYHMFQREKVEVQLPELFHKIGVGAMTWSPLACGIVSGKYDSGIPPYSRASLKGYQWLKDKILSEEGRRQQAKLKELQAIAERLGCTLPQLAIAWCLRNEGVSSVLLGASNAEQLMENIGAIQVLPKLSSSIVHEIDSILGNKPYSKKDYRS
For test [6] the target is unchanged. Put plainly: KvBeta positive modulators, primary screen, biochemical, NADPH fluorescence (AID 623;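 active = NADPH fluorescence slope more negative than the mean of all samples by about 3 SD, 99.7% confidence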;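 also: fluorescence intensity change per second fitted from 20 to 320 s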). As to conditions: Recombinant KvBeta, NADPH fluorescence decrease slope, 10 min; at 10 µM; stronger effect = lower value.
Test [7] concerns the target Muscarinic acetylcholine receptor M4 (Homo sapiens) (UniProt P08173). Put plainly: compounds altering M4/GIRK thallium flux, either direction, primary screen, M4 allosteric agonist project, cell-based, HEK293 M4/GIRK, BTC-AM (AID 625;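 active = fluorescence slope after compound addition differing from the mean of all tested samples at 99.7% confidence, mostly higher but some lower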;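 also: thallium influx through GIRK channels coupled to M4 in HEK293 cells with BTC-AM dye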). As to conditions: at 10 µM, actives lie on both sides. The method in brief: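 System: HEK293 cells with M4 receptor and GIRK channels | Incubation: Cells overnight at 37 °C, BTC-AM loading 1 h, reads 2 min total | Technique: Kinetic BTC-AM fluorescence sampled at 1 Hz, 10 s pre-addition baseline | Measure: Post-addition slope, 15–24 s, of baseline-normalized fluorescence | Control set: Carbachol positive, DMSO negative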

Test [8] is described as follows: inhibitors of larval lipid processing in zebrafish, primary screen, whole organism, PED6 fluorescence, gall bladder and intestine (AID 686;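 active = a full or partial loss of lipid-probe fluorescence in the fish gall bladder, intestine or both, judged by eye; inactive = no fluorescence loss, or compound toxic to the fish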;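 also: larvae 5 to 7 days old with five fish per well; signal comes from phospholipase A2 cleavage of quenched PED6 carried via bile; overnight exposure to compound and PED6 before scoring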). As to conditions: Zebrafish larvae PED6 lipid processing, fluorescence scoring; screened at 20 µM (by protocol). Summed up: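 Test system – live zebrafish larvae aged 5-7 days, whole organism · Buffer or medium – E3 fish medium · Reagent – quenched phospholipase substrate PED6, 100 nM final, ingested by larvae · Doses – 20 µM single dose · Incubation – overnight compound and PED6 incubation · Technique – visual fluorescence microscopy scoring of gall bladder, gut · Read-out basis – visual per-well fluorescence inhibition score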

Test [9] in a line: inhibitors of Chlamydomonas gravitaxis, primary screen, whole organism, Chlamydomonas reinhardtii, WT vs cilia-less mutant, absorbance, 96-well (AID 463189).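 Also: 0% = wild type cc124 cells in DMSO and 100% = ciliumless bld1 mutant cells.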 The settings on record: OD600 absorbance, 2 days, at 10 µM, stronger effect = higher value.
[10] abbreviates: measured here: cell density z-score.
Where [11] appears, read: measured here: nuclear c-Myc green intensity z-score.
Where [12] appears, read: measured here: nuclear pErk red intensity z-score, stronger effect = higher value.

Chain of Dual specificity protein phosphatase 6 (Homo sapiens) (Q16828 whole entry, looked up): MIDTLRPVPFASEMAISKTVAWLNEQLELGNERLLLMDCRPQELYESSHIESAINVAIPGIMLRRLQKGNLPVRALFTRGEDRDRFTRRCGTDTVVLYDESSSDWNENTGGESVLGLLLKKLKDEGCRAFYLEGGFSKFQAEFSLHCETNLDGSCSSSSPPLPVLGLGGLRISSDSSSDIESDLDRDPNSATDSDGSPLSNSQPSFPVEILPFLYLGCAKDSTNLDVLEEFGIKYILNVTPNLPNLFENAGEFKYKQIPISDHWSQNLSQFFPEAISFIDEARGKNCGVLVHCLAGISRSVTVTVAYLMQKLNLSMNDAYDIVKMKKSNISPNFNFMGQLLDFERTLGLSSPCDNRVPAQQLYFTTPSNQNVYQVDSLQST
Chain of Muscarinic acetylcholine receptor M4 (Homo sapiens) (P08173 whole entry, looked up): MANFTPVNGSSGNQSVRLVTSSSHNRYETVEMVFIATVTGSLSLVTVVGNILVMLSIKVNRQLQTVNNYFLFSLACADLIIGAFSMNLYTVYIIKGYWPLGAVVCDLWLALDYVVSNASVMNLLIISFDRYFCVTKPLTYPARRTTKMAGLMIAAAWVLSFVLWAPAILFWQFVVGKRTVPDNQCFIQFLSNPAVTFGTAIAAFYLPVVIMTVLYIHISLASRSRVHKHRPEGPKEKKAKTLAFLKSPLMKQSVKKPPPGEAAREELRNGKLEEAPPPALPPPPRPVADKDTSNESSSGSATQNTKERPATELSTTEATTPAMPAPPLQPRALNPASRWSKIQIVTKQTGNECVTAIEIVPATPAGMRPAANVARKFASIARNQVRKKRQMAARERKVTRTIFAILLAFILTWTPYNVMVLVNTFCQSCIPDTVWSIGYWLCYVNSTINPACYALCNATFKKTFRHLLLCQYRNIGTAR

As for `Cc1c(C)n(C(=O)CSc2nccn2C)c2ccccc12`, in test [1], the cell count turned out to be 625. Moreover, the inhibition was 8.3% (inactive) in test [1], -34.7% (inactive) in [2], 1.63% (inactive) in test [4] and -7.86% (inactive) in [9]. In [2], this compound came in with a nuclei count of 106%. Also, the z-score in test [3] (setting [10]) is -0.766; in test [3] (setting [11]), 1.61; in [3] (setting [12]), 0.593. In addition, the fluorescence slope in test [5] is -0.416 (inactive); in [7], 0.00619 (inactive). In addition, in test [6], the NADPH fluorescence slope was -3.5e-05 (inactive). Besides, the compound was classed as inactive in test [8].
On to `CC1(C)Cc2c(C#N)c(N3CCN(C(=O)c4ccco4)CC3)nc(-c3ccco3)c2CS1`, for which the cell count in [1] is 639. The inhibition in test [1] was -0.1% (inactive); in test [2], -82.6% (inactive); in test [4] it was -4.27% (inactive); in test [9], 3.99% (inactive). For the same compound, the nuclei count in test [2] is 138%. For the same compound, the values for the z-score in [3] (setting [10]), in test [3] (setting [11]) and in test [3] (setting [12]) were -1.4, -0.121 and -2.48, respectively. Further, the fluorescence slope in test [5] is -0.464 (inactive); in test [7] it was 0.00584 (inactive). For the same compound, the NADPH fluorescence slope in [6] was -6.6e-05 (inactive). In [8], the outcome was inactive.
On to `Cc1cccn2c(=O)c3cc(C(N)=S)c(=N)n(CCCOC(C)C)c3nc12`, for which the cell count in [1] was found to be 637. Moreover, the inhibition in test [1] is -5.4% (inactive); in test [2] it was -92.7% (inactive); in test [4] it was 12.7% (inactive); in [9], 145% (active). The compound further came in with a nuclei count in test [2] of 153%. In addition, the z-score in test [3] (setting [10]) was 1.81; in test [3] (setting [11]), -0.956; in [3] (setting [12]) it was -1.49. Further, the fluorescence slope was -0.447 (inactive) in test [5] and 0.00286 (inactive) in test [7]. Further, in [6], the NADPH fluorescence slope is -3.3e-05 (inactive). Also, in [8], the compound was classed as inactive.
Consider `COc1ccc(C2=CC(c3ccc(C)cc3)n3nnnc3N2)cc1` (stereo unspecified), for which the cell count in [1] turned out to be 524. In addition, the inhibition in [1] was -9.2% (inactive); in test [2], 29.9% (inactive); in test [4] it was -9.91% (inactive); in test [9], -5.34% (inactive). Also, the nuclei count in [2] was determined as 186%. Also, the figures for the z-score in test [3] (setting [10]), in test [3] (setting [11]) and in [3] (setting [12]) were -0.166, -0.102 and 0.752, respectively. The fluorescence slope is -0.294 (inactive) in test [5] and 0.00566 (inactive) in test [7]. Besides, the NADPH fluorescence slope in [6] is -4.1e-05 (inactive). Besides, the result in test [8] was inactive.
For the compound `CCOC(=O)c1ccc(NC(=O)COc2ccccc2OC)cc1`, the cell count in test [1] amounted to 668. The inhibition in test [1] is -1.6% (inactive); in test [2], 26.3% (inactive); in [4], 33.3% (inactive); in [9], -9.5% (inactive). The compound further came in with a nuclei count in test [2] of 179%. In addition, the z-score was 1.9 in [3] (setting [10]), 0.486 in [3] (setting [11]) and -1.19 in [3] (setting [12]). Also, the values for the fluorescence slope in test [5] and in test [7] were -0.465 (inactive) and 0.00666 (inactive), respectively. In addition, the NADPH fluorescence slope in test [6] is -0.000105 (inactive). Moreover, the call in test [8] was inactive.
For the compound `CCOC(=O)c1c(N)sc(=S)c2c1CCC2`, the cell count in test [1] amounted to 618. Also, the inhibition in [1] is -6.2% (inactive); in test [2] it was -92.1% (inactive); in test [4] it was -11.4% (inactive); in test [9], 15% (inactive). Moreover, the nuclei count in [2] was found to be 139%. Also, the z-score in test [3] (setting [10]) was 0.668; in [3] (setting [11]) it was -0.746; in test [3] (setting [12]), -1.03. Also, the values for the fluorescence slope in test [5] and in [7] were -0.467 (inactive) and 0.00293 (inactive), respectively. The NADPH fluorescence slope in test [6] was -0.000294 (inactive). The result in [8] was inactive.
On to `COc1cc2c(cc1OC)C1(CCCC1)C(N)=C2C#N`, for which, in [1], the cell count was determined as 374. For the same compound, the inhibition in test [1] was 2.5% (inactive); in test [2] it was 36.9% (inactive); in test [4] it was 17.4% (inactive); in test [9], 2.1% (inactive). The nuclei count in test [2] turned out to be 104%. The results for the z-score in test [3] (setting [10]), in test [3] (setting [11]) and in test [3] (setting [12]) were -0.0432, -0.638 and 1.42, respectively. The fluorescence slope in [5] was -0.437 (inactive); in test [7], 0.00412 (inactive). Also, the NADPH fluorescence slope in test [6] was -0.000121 (inactive). Further, in [8], the result was inactive.
